High-throughput results deposited in PubChem by several laboratories.
Rows were chosen to be rich in hits. Some 1.5% of all compounds tested hit in one or more screens of this group.
H9c2 TAG inh: triacylglycerol accumulation inhibition; hit rate 0.66% among 230,000; H9c2 cells, Nile Red lipid (TAG) fluorescence; cells loaded with 200 µM oleic acid; inhibition, % at 12.5 µM;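 active means pattern-corrected inhibition of lipid staining of at least 50% with the nuclear-stain viability signal not falling by more than 50%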;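 further: 0% = DMSO wells and 100% = triacsin C control wells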
STAT1 blocker: reduces IFN-gamma driven STAT1 reporter signal; hit rate 0.35% among 200,000; NIH 3T3 STAT1-luciferase reporter, luminescence; inhibition, % at 5.5 µM;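 active means inhibition above a set limit, the mean inhibition across all tested compounds plus 3 SD, cut at about 34% in these data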;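 further: 0% = IFN-gamma with DMSO and 100% = IFN-gamma with 300 µM nifuroxazide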
PPC-1+TRAIL kill: kills PPC-1 cancer cells in the presence of TRAIL. AID 1443. PPC-1 cells + TRAIL, ATPLite viability luminescence. hit rate 0.41% among 220,000. cell killing (% activity), % at 4 µM or 5 µM;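 active means cell killing above 50% in the first pass at 4 µM, then a duplicate retest at 5 µM averaging 50% or more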;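 further: plate controls were cells with TRAIL plus DMSO for no effect and medium-only wells lacking cells for full effect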
Platelet DG rel: modulates dense granule release in human platelets; human platelet-rich plasma, SFLLRN dense granule ATP release, luminescence; inhibition, %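 (compounds screened at 7.5 µM in platelet-rich plasma)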; hit rate 0.22% among 300,000; AID 1663;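 active means mean replicate score, as percent of positive control, at or above 50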
STAT3 inh-1: STAT3 signaling inhibition; U3A cells, IL-6 STAT3-luciferase reporter, luminescence; host cell line lacks STAT1; inhibition, % at 5.5 µM; hit rate 0.89% among 190,000;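 active means inhibition above the mean inhibition across all screened compounds plus 3 SD, cut at about 44% in these data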;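 further: 0% = DMSO only wells and 100% = 100 µM nifuroxazide control wells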
Lipid droplet: modulators of hepatic lipid droplet formation | AML12 mouse hepatocytes, oleate lipid droplets, BODIPY imaging | inhibition, % at 6.5 µM | hit rate 0.4% among 240,000;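 active means lipid droplet intensity inhibited by at least 50%, with more than 500 cells counted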
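Assay system: AML12 mouse liver cells | Compound: 6.5 µM single-point dosing | Schedule: Overnight exposure | Technique: Fluorescence imaging, 20x objective, two fields per well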
STAT3 inh-2: confirmation of STAT3 signaling inhibitors; shares compounds with STAT3 inh-1; U3A cells, IL-6 STAT3 luciferase reporter, luminescence; cell line lacks STAT1; inhibition, % at 5.7 µM; hit rate 45% among 1,200;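 active means inhibition above the hit cutoff computed for the primary STAT3 screen, cut at about 44% in these data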;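 further: 0% = IL-6 plus DMSO and 100% = IL-6 plus nifuroxazide control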
NFkB inh 2: NF-kappaB inhibition in STAT3 inhibitor counter-screen; inhibition, % at 5.7 µM; hit rate 36% among 1,200; HEK293T NF-kB luciferase reporter, TNF-alpha induced; AID 1308; shares compounds with STAT3 inh-1;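 active means inhibition above the mean of solvent-only control wells plus 3 SD, cutoff set per campaign, cut at about 13% in these data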;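 further: 0% = TNF-alpha with DMSO and 100% = TNF-alpha with MG high control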
STAT1 inh 2: inhibits STAT1, counter-screen to STAT3 inhibitors; shares compounds with STAT3 inh-1; hit rate 27% among 1,200; inhibition, % at 5.7 µM; NIH 3T3 STAT1-luciferase reporter, IFN-gamma induced, luminescence;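 active means inhibition above the mean plus 3 SD of solvent-only control wells, limit set per screening run, cut at about 16% in these data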;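 further: 0% = DMSO with IFN-gamma and 100% = nifuroxazide control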
Numbers without * were called inactive; . = no result given.

SMILES	H9c2 TAG inh	STAT1 blocker	PPC-1+TRAIL kill	Platelet DG rel	STAT3 inh-1	Lipid droplet	STAT3 inh-2	NFkB inh 2	STAT1 inh 2
O=C(C[C@H]1C[C@H]2c3cc(NS(=O)(=O)c4ccc(F)cc4)ccc3O[C@H]2[C@H](CO)O1)NCc1ccncc1	-4.5	.	.	.	.	.	.	.	.
CC(=O)Nc1ccc(C(=O)N2CCCCC2c2cc(C(=O)N3CCOCC3)no2)cc1 (stereo unspecified)	-6.7	.	.	.	.	.	.	.	.
CC1(Oc2cccc(C#N)c2)CCN(Cc2ccccc2OC(F)F)C1 (stereo unspecified)	11.9	.	.	.	.	.	.	.	.
C/C=C/C=C/C(=O)Nc1nccs1	.	-13.4	-2.3	-8.6	-3.0	-8.1	.	.	.
CC(=O)CSc1nc2cc3c(cc2cc1C#N)OCCO3	21.1	13.4	48.4	10.8	77.7*	-9.6	28.2	0.6	-94.5
CC1(C(=O)NS(=O)(=O)Cc2ccccc2)CCN1C(=O)Cc1ccccc1Cl (stereo unspecified)	12.5	.	.	.	.	.	.	.	.
COc1ccc2cc(-c3cc(C(=O)OCC(=O)NC4CCS(=O)(=O)C4)c4ccccc4n3)ccc2c1 (stereo unspecified)	14.1	-17.5	95.3*	-16.9	62.4*	3.7	41.4	1.2	-16.8
CCCCNC(=O)C1(C)CCN1Cc1cc(C)ccc1C (stereo unspecified)	1.4	.	.	.	.	.	.	.	.
OC(c1ccc(Cl)c(F)c1)c1ncc(-c2cccc(F)c2)[nH]1 (stereo unspecified)	-26.7	.	.	.	.	.	.	.	.
Cc1ccc(S(=O)(=O)N2CCN(C(=O)COC(=O)CNC(=O)c3ccc(Cl)cc3Cl)CC2)c(C)c1	6.6	.	.	.	.	.	.	.	.
CC(=O)c1c(C)[nH]c(C(=O)OCc2ccc(F)cc2Cl)c1C	-29.4	0.6	25.9	2.2	48.2*	0.3	53.6*	1.5	6.3
CCOc1cccc2cc(-c3cn4cc(C)ccc4n3)c(=O)oc12	18.8	-45.5	45.6	2.0	69.1*	.	39.3	-17.4	-81.6
Fc1ccc(-c2nnc(-c3ccc(Cl)cc3Cl)o2)cc1	4.4	11.5	.	4.4	70.4*	24.5	36.8	5.7	-65.5
CCNC(=O)C1(C)CCN(Cc2csc(-c3ccccc3)n2)C1 (stereo unspecified)	6.7	.	.	.	.	.	.	.	.
Cc1cccc(C)c1NC(=O)N1CCN(c2nc3ccccc3s2)CC1	12.2	3.8	10.6	-0.5	56.5*	0.8	56.8*	8.3	4.4
CNc1ncnc2c1ncn2[C@H]1CN(CCOC)C[C@@H](CO)O1	-6.4	.	.	.	.	.	.	.	.
CC(=O)Nc1ccc2oc(-c3ccccc3Br)nc2c1	.	-23.8	34.8	10.7	48.4*	.	11.9	-38.1	-127.4
CN(C)S(=O)(=O)c1ccc(NC(=O)c2ccccn2)cc1	25.5	-19.4	17.2	8.5	6.8	26.6	.	.	.
CCc1nc(Nc2ccc(OC)c(OC)c2)c2nnn(Cc3ccccc3Cl)c2n1	-12.5	23.6	-5.9	-25.5	67.1*	-21.5	57.8*	17.1*	19.4*
Cc1cc(/C=N/n2cnnc2)c(C)n1-c1ccc(OCc2ccc(Cl)cc2)cc1	-23.3	19.3	-3.3	-4.5	77.1*	.	60.6*	17.5*	15.4
Cc1ccc(C=Nc2ccccc2C(N)=O)o1	.	-39.5	35.3	7.3	3.4	28.4	.	.	.
Cc1cc(/C=N/n2cnnc2)c(C)n1-c1ccc(OCc2ccccc2F)cc1	.	13.2	3.2	-4.5	20.1	.	.	.	.
Cc1oc(-c2ccc(Cl)cc2)nc1CN1CCCC(C(=O)N2CCN(C(=O)c3ccco3)CC2)C1 (stereo unspecified)	-10.4	13.7	19.4	3.3	79.3*	.	72.3*	26.0*	11.6
CCOc1ncccc1C(=O)OCC(=O)Nc1ccc(-c2nc3ccc(C)cc3s2)cc1	3.5	-18.6	37.9	-8.8	72.1*	-12.7	45.6*	-20.5	-24.7
COc1ccc(Cl)cc1NC(=S)N1CCCC1	0.8	-5.8	-8.1	-1.6	1.9	-6.8	.	.	.
SMILES	H9c2 TAG inh	STAT1 blocker	PPC-1+TRAIL kill	Platelet DG rel	STAT3 inh-1	Lipid droplet	STAT3 inh-2	NFkB inh 2	STAT1 inh 2
Cc1cc(N=NC(=O)c2ccccc2)ccc1O	.	24.2	-3.9	0.7	55.4*	-24.8	5.3	1.2	4.0
COc1ccccc1C=NNC(=O)NN=Cc1ccccc1OC	16.6	.	.	.	.	.	.	.	.
O=[N+]([O-])c1ccc2nc(-c3ccc(OC(F)F)cc3)cn2c1	-17.3	-21.2	-22.3	3.5	65.7*	-15.8	36.4	-30.0	-87.0
Cn1c(CN2CCCCC2)nc2cc(NC(=O)c3cccc(Br)c3)ccc21	.	-0.5	20.3	-0.9	63.1*	12.3	50.8*	11.6	-8.5
CN=C1S/C(=C\c2cc(C)n(-c3ccccc3F)c2C)C(=O)N1C	.	-0.2	40.5	15.2	56.3*	-11.5	21.7	-23.7	-97.7
CCc1nc2c(OCCOC)cccn2c1N(C)C(=O)Nc1ccccc1OC	-0.9	.	.	.	.	.	.	.	.
Clc1ccc(-c2nnc(-c3ccccc3)o2)c(Cl)c1	.	-4.2	50.0	15.4	58.6*	.	33.8	-5.2	-77.3
N#Cc1c(NC(=O)CSc2ncn[nH]2)sc2c1CCCC2	-4.7	21.2	1.7	8.0	60.4*	15.4	57.0*	18.0*	2.3
CSc1ccc(NC(=O)C2(C)CCN2C(=O)c2cc(C)n(C)n2)cc1 (stereo unspecified)	7.7	.	.	.	.	.	.	.	.
Cc1ccc(S(=O)(=O)Nc2ccccc2C(=O)Nc2nc(-c3ccc(F)cc3)cs2)cc1	.	30.0	25.2	-11.2	45.0*	-61.7	33.2	17.8*	25.5*
COc1ccc(-c2sc3ccc(N4CCOCC4)cc3c2C#Cc2ccsc2)cc1	17.4	.	.	.	.	.	.	.	.
O=C(Nc1nc(-c2cc3ccccc3o2)cs1)c1ccc(S(=O)(=O)N2CCCC2)cc1	.	21.1	11.1	-9.8	57.5*	-17.7	77.4*	24.9*	20.1*
Cc1ccc(OCC(=O)Nc2ccc(S(=O)(=O)Nc3ccccn3)cc2)cc1C	-10.8	9.1	10.5	-3.6	17.6	10.0	.	.	.
COc1cc2ncnc(NCc3ccccc3C)c2cc1OC	5.8	10.6	8.3	-0.7	-1.2	45.5	.	.	.
Cc1onc(-c2ccccc2)c1C(=O)N1CCCC(C)(C(=O)NS(=O)(=O)C2CC2)C1 (stereo unspecified)	5.6	.	.	.	.	.	.	.	.
CCOC(=O)C1CCCN(S(=O)(=O)c2ccc(S(=O)(=O)N(CC)CC)cc2)C1 (stereo unspecified)	-33.0	31.2	29.8	15.8	77.9*	-25.1	83.2*	33.6*	26.7*
Cc1ccc2nc(-c3ccc(NC(=O)COC(=O)c4ccc([N+](=O)[O-])o4)cc3)sc2c1	.	-61.8	50.6*	9.0	55.2*	-11.4	34.6	-8.6	-67.3
O=C(Nc1ccc(NC(=O)c2ccccn2)cc1)C(=O)Nc1ccc2c(c1)OCCO2	0.4	-15.1	-6.7	-12.9	12.8	-7.9	.	.	.
Cc1sc2ncnc(NC3CCN(Cc4ccccc4)CC3)c2c1C	-45.8	32.8	20.2	5.6	45.1*	-0.1	61.5*	16.0*	25.2*
CN(C)CC/C=C1/c2ccccc2Sc2ccc(Cl)cc21	2.6	.	1.7	11.9	.	17.5	.	.	.
